38 sequences from the array DNA melting data of Ke et al. (doi:10.1101/2024.01.08.574731) can be followed below.

Series [1] can be described thus: melting temperature; fluorescence melt of hairpins on a sequencing array, two-state fit, raised by 9.35 °C to match UV melts. Particulars: sodium 0.088 M. The gist of the method:
(§1)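 Folding enthalpy and melting temperature come from bootstrapped two-state fits to Cy3 fluorescence of library hairpins carrying annealed Cy3 and quencher oligos on a sequenced MiSeq flow cell. Imaging was done in 50 mM Na-HEPES pH 8.0, 25 mM NaCl, stepping by 2.5 °C up to 60 °C, and signals were normalised to pre-quench Cy3 and to control constructs. Results of four replicates were combined by inverse variance, and fitted temperatures were raised by 9.35 °C to match UV melts.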

Series [2] in a line: folding enthalpy; higher = less favourable; fluorescence melt of hairpins on a sequencing array, two-state fit. Particulars: sodium 0.088 M. The gist of the method: as §1

For the sequence GATCTTGGTCAAGATC ((((((....)))))), in series [1], the Tm was determined as 48.9 °C. Further, the folding enthalpy in series [2] is -36.8 kcal/mol.

In the case of GATCTTGGTTAAGATC ((((((....)))))), the Tm in series [1] came to 43.7 °C. Further, the folding enthalpy in series [2] was -30.5 kcal/mol.

For the sequence GATCTTGTACAAGATC ((((((....)))))), in series [1], the Tm came out at 51.7 °C. The folding enthalpy in series [2] is -43.2 kcal/mol.

In the case of GATCTTGTATAAGATC ((((((....)))))), in series [1], the Tm came out at 50.5 °C. Besides, the folding enthalpy in series [2] was -37.7 kcal/mol.

Turning to GATCTTGTGAAGATC ((((((...)))))), the Tm in series [1] worked out at 42.4 °C. Further, the folding enthalpy in series [2] was -28.9 kcal/mol.

Consider GATCTTGTTCAAGATC ((((((....)))))), for which, in series [1], the Tm came to 49.1 °C. Moreover, the folding enthalpy in series [2] is -43.4 kcal/mol.

For the sequence GATCTTGTTGAAGATC ((((((....)))))), the Tm in series [1] was 45 °C. The folding enthalpy in series [2] is -27.2 kcal/mol.

Consider GATCTTTAAAAGATC ((((((...)))))), for which the Tm in series [1] is 39.9 °C. Further, the folding enthalpy in series [2] was -23 kcal/mol.

Regarding GATCTTTACAAAGATC ((((((....)))))), the Tm in series [1] is 46.5 °C. Further, the folding enthalpy in series [2] is -33.8 kcal/mol.

In the case of GATCTTTACGAAGATC ((((((....)))))), in series [1], the Tm was 45.3 °C. For the same sequence, the folding enthalpy in series [2] is -32.2 kcal/mol.

Take GATCTTTACTAAGATC ((((((....)))))): the Tm in series [1] came to 45 °C. Moreover, the folding enthalpy in series [2] is -38 kcal/mol.

GATCTTTAGAAAGATC ((((((....)))))): in series [1], the Tm was 40.6 °C. For the same sequence, in series [2], the folding enthalpy was -31.1 kcal/mol.

With GATCTTTAGCAAGATC ((((((....)))))), the Tm in series [1] was found to be 37.1 °C. The folding enthalpy in series [2] is -28.2 kcal/mol.

GATCTTTAGGAAGATC ((((((....)))))): the Tm in series [1] was 42.6 °C. For the same sequence, the folding enthalpy in series [2] was -28.5 kcal/mol.

Consider GATCTTTAGTAAGATC ((((((....)))))), for which, in series [1], the Tm worked out at 40 °C. Also, the folding enthalpy in series [2] is -29.9 kcal/mol.

As to GATCTTTATTAAGATC ((((((....)))))), the Tm in series [1] stood at 43.5 °C. Further, the folding enthalpy in series [2] was -34.2 kcal/mol.

As for GATCTTTCAAAGATC ((((((...)))))), the Tm in series [1] came out at 44.5 °C. The folding enthalpy in series [2] was -28.5 kcal/mol.

Take GATCTTTCATAAGATC ((((((....)))))): in series [1], the Tm was 44.8 °C. Besides, in series [2], the folding enthalpy is -31.4 kcal/mol.

Regarding GATCTTTCTAAGATC ((((((...)))))), the Tm in series [1] is 45.2 °C. Further, the folding enthalpy in series [2] is -34.2 kcal/mol.

GATCTTTCTTAAGATC ((((((....)))))): the Tm in series [1] was 44.9 °C. The folding enthalpy in series [2] was -37.3 kcal/mol.

With GATCTTTGAAAGATC ((((((...)))))), the Tm in series [1] was determined as 38.1 °C. The folding enthalpy in series [2] is -25.8 kcal/mol.

Take GATCTTTGGAAGATC ((((((...)))))): the Tm in series [1] is 41.2 °C. Also, the folding enthalpy in series [2] was -26.6 kcal/mol.

With GATCTTTGGTAAGATC ((((((....)))))), in series [1], the Tm turned out to be 42.5 °C. Moreover, in series [2], the folding enthalpy is -30.8 kcal/mol.

For GATCTTTTATAAGATC ((((((....)))))), the Tm in series [1] turned out to be 44.1 °C. Moreover, in series [2], the folding enthalpy was -34.5 kcal/mol.

For GATCTTTTCAAGATC ((((((...)))))), the Tm in series [1] is 47.7 °C. Further, the folding enthalpy in series [2] is -36.3 kcal/mol.

On to GATCTTTTCCAAGATC ((((((....)))))), for which the Tm in series [1] came out at 42.9 °C. Besides, the folding enthalpy in series [2] is -36.2 kcal/mol.

As to GATCTTTTCGAAGATC ((((((....)))))), the Tm in series [1] was found to be 46.4 °C. The folding enthalpy in series [2] is -33.5 kcal/mol.

Consider GATCTTTTTTAAGATC ((((((....)))))), for which the Tm in series [1] was found to be 45.2 °C. The folding enthalpy in series [2] was -35.2 kcal/mol.

With GATGAACGAAAGTTGATC (((.(((....))).))), the Tm in series [1] was 38.1 °C. The folding enthalpy in series [2] is -22.7 kcal/mol.

For GATGAACGAAAGTTTATC (((.(((....))).))), the Tm in series [1] stood at 44.6 °C. Besides, the folding enthalpy in series [2] is -29.3 kcal/mol.

Consider GATGAAGCGAAAGCTATC (((..(((....)))))), for which, in series [1], the Tm is 28.4 °C. The folding enthalpy in series [2] was -10.4 kcal/mol.

In the case of GATGAAGGAAACTTCACC (.(((((....))))).), the Tm in series [1] was found to be 32.2 °C. The folding enthalpy in series [2] is -13.2 kcal/mol.

Consider GATGACCGAAAGGTTATC (((.(((....))).))), for which the Tm in series [1] turned out to be 51 °C. In series [2], the folding enthalpy is -36.2 kcal/mol.

Regarding GATGACGAAAGTCAAATC ((((((....)))..))), in series [1], the Tm was 34.6 °C. In series [2], the folding enthalpy is -11.8 kcal/mol.

Consider GATGACGAAAGTCATATC ((((((....)))..))), for which, in series [1], the Tm amounted to 50 °C. Further, the folding enthalpy in series [2] was -14 kcal/mol.

Turning to GATGACGAAAGTCCTATC ((((((....)))..))), in series [1], the Tm is 24 °C. Also, the folding enthalpy in series [2] is -9.62 kcal/mol.

Turning to GATGACGAAAGTCGGATC ((((((....)))..))), in series [1], the Tm came to 34.3 °C. The folding enthalpy in series [2] is -13.4 kcal/mol.

For the sequence GATGACGAAAGTCTAATC ((((((....)))..))), the Tm in series [1] was 29.9 °C. Besides, the folding enthalpy in series [2] was -12 kcal/mol.
